Drawing on PubChem BioAssay, this text covers growth inhibition for 40 compounds.

Structures are written as SMILES. Values without a mark were called inactive. Active and inactive are the calls of the source.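 Rule for the calls, unless noted: active = growth inhibition above 25% in both replicates, a cutoff set 3 SD above the mean; inconclusive = above 25% in only one replicate; inactive = the rest.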

One assay can be described thus: S. cerevisiae growth inhibition in permissive medium (OD615), pilot counter-assay for S. cerevisiae lifespan shortening project, permissive growth control (AID 705). Conditions: OD615, 24 h, at 10 µM, stronger effect = higher value. In a few lines: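 System: Engineered DeaD yeast | Buffer or medium: SC raffinose/galactose permissive medium | Doses: 10 µM single dose, 0.25% DMSO | Times: 24 h exposure, 30 °C | Measured by: OD615 turbidity read | Read-out: Yeast growth inhibition indicated by reduced 24 h OD615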
Take `O=C(CSc1ccc2nnc(-c3ccc(F)cc3)n2n1)N1CCOCC1`: the growth inhibition was -5.25%.
For the compound `COC(=O)CN1C(=O)COc2ccc(Cl)cc21`, the growth inhibition is 4.22%.
On to `CCOC(=O)C1CCCN(C(=O)Cn2sc3nc(C)cc(C)c3c2=O)C1` (stereo not given), for which the growth inhibition was 18.4%.
For `O=C(NCc1cccs1)c1cnc2sccn2c1=O`, the growth inhibition is -9.93%.
The same measure, in the same setting: next, `COC(=O)c1cn(NC(=O)c2ccncc2)c(=O)c2ccccc12`: -0.73%.
On to `Cc1ccccc1C(=O)Nc1ccccc1`, for which the growth inhibition was -0.285%.
Same read-out and setting: next, `CC(Oc1ccccc1F)C(=O)NCCN1CCCCC1` (stereo not given): -9.04%.
Turning to `O=C(Cn1cc2c(n1)CCCCC2)NC1CCCCCC1`, the growth inhibition is -9.25%.
The same measure, in the same setting: next, `COc1ccccc1OCCC(=O)OCC(=O)NC(=O)NC(C)(C)C`: -2.01%; `COc1ccc(OC)c(NC(=O)C2CCCN2C(=O)C2CCC(C)CC2)c1` (stereo not given): -14.1%.
Take `Cc1ccc2oc(=O)c3cnn(CC(=O)NC4CCCCC4C)c3c2c1` (stereo not given): the growth inhibition is -14%.
The same measure, in the same setting: next, `O=C(Nc1nc(-c2ccccn2)cs1)C1COc2ccccc2O1` (stereo not given): 84.5% (active).
Turning to `O=C(Nc1ccc(Cl)cc1)C1CC2CCCC(C1)C2=O` (stereo not given), the growth inhibition is -7.49%.
With `O=C(NCc1ccc2c(c1)OCO2)c1cnc2n(c1=O)CCS2`, the growth inhibition was -2.39%.
As for `CC(C)(Oc1ccc(-c2ccco2)cc1)C(=O)O`, the growth inhibition is -0.405%.
As for `Cc1cc(S(=O)(=O)N2CCN(Cc3ccccc3)CC2)c(C)s1`, the growth inhibition was -11.6%.
Take `c1ccc(CSc2nnc(-c3ccncc3)o2)cc1`: the growth inhibition is -3.77%.
On the same count and under the same terms, for `CC(=O)c1cccc(NC(=O)c2cnn3ccccc23)c1` the value was -8.43%; for `CCOCCCNC(=O)Cn1cc2c(n1)CCCC2`, 3.43%; for `Cc1nn(-c2ccccc2)c2sc(C(=O)n3cccn3)cc12`, -10.7%.
As to `COc1ccccc1N1C(=O)N(C(C)=O)C2C1Nc1ccccc1N2C` (stereo not given), the growth inhibition was -2.22%.
In the case of `COCCOC(=O)C1=C(C)NC2=C(C(=O)CC(C)(C)C2)C1c1ccc2c(c1)OCO2` (stereo not given), the growth inhibition was -5.88%.
The same measure, in the same setting: for `CC(C)NS(=O)(=O)c1ccc(NC(=O)c2cccnc2)cc1` the value was -12.7%; for `CCCCCn1c(NCc2ccco2)nc2ccccc21`, 0.22%.
As for `O=C(Cn1cnc2c(cnn2-c2ccccc2)c1=O)NC1CCCC1`, the growth inhibition is 3.55%.
As to `Nc1cc(-c2cccc(F)c2)nn1S(=O)(=O)c1cccc2nsnc12`, the growth inhibition is -5.94%.
Regarding `COc1ccc(C/C(O)=C(\C#N)c2nc3ccccc3[nH]2)cc1OC`, the growth inhibition is -4.85%.
`O=C(NCCN1C(=O)C2C3C=CC(C3)C2C1=O)Nc1cccnc1` (stereo not given): the growth inhibition is -0.65%.
On to `CN(C)C(=O)c1nnc(Cc2ccc(Cl)cc2)o1`, for which the growth inhibition was -8.24%.
For the compound `C=CCOC(=O)C1CC=CCC1C(=O)Oc1ccc(F)cc1F` (stereo not given), the growth inhibition was -18.3%.
In the case of `Cc1nnc(SCC(=O)N2CCOCC2)n1C`, the growth inhibition is -6.97%.
In the case of `Cc1cc(NCc2ccc3c(c2)OCO3)n2nc(C)nc2n1`, the growth inhibition is -16.8%.
The same measure, in the same setting: for `Cc1ccc(-c2nn3c(C)nnc3s2)cc1NC(=O)c1ccco1` the value was 3.94%.
As to `CN1CCCN(Cc2ccccc2C(F)(F)F)CC1`, the growth inhibition is 1.78%.
Regarding `CCOc1ccccc1N1CCN(C(=O)c2cc(C)oc2C)CC1`, the growth inhibition is -10.5%.
With `CC(CCc1ccco1)NC(=O)Cn1nc(Cc2ccncc2)c2ccccc2c1=O` (stereo not given), the growth inhibition is -0.065%.
The same measure, in the same setting: next, `CNC(=O)c1ccsc1NC(=O)c1ccc(Cl)s1`: -0.67%; `O=C(O)c1ccc(CSc2nnc(-c3ccco3)o2)cc1`: 7.71%; `CCN1C(=O)CSc2ccc(C(=O)OC)cc21`: -6.5%.
For the compound `CCOc1ccc(Oc2nc(NCC(C)C)nc(OC)n2)nn1`, the growth inhibition was -8.33%.

Another assay is described as follows: S. cerevisiae growth inhibition in restrictive medium, OD615, pilot screen, restrictive growth control, yeast lifespan reduction project (AID 706;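 active = growth inhibition above a set limit, 3 SD over mean compound inhibition, in both replicates, cut at about 43% in these data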;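 note: modified DeaD lifespan yeast strain shifted to restrictive glucose medium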). Conditions: OD615, 48 h, at 10 µM, stronger effect = higher value. Put shortly:
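Assay system: engineered S. cerevisiae DeaD strain; Buffer or medium: CSMM-D glucose medium; Dosing: 10 µM compound, 0.25% DMSO; Times: cell pre-growth 4 h, compound exposure 48 h, 30 °C; Detection: absorbance (optical density) measured at 615 nm.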
As to `O=C(CSc1ccc2nnc(-c3ccc(F)cc3)n2n1)N1CCOCC1`, the growth inhibition is -2.17%.
Consider `COC(=O)CN1C(=O)COc2ccc(Cl)cc21`, for which the growth inhibition was -4.81%.
For the compound `CCOC(=O)C1CCCN(C(=O)Cn2sc3nc(C)cc(C)c3c2=O)C1` (stereo not given), the growth inhibition is 29.4%.
As to `O=C(NCc1cccs1)c1cnc2sccn2c1=O`, the growth inhibition was 18%.
On to `COC(=O)c1cn(NC(=O)c2ccncc2)c(=O)c2ccccc12`, for which the growth inhibition was -19.7%.
On to `Cc1ccccc1C(=O)Nc1ccccc1`, for which the growth inhibition is -2.05%.
Regarding `CC(Oc1ccccc1F)C(=O)NCCN1CCCCC1` (stereo not given), the growth inhibition was -8.32%.
In the case of `O=C(Cn1cc2c(n1)CCCCC2)NC1CCCCCC1`, the growth inhibition was -9.21%.
As for `COc1ccccc1OCCC(=O)OCC(=O)NC(=O)NC(C)(C)C`, the growth inhibition was -17.1%.
On to `COc1ccc(OC)c(NC(=O)C2CCCN2C(=O)C2CCC(C)CC2)c1` (stereo not given), for which the growth inhibition is 6.52%.
Same read-out and setting: for `Cc1ccc2oc(=O)c3cnn(CC(=O)NC4CCCCC4C)c3c2c1` (stereo not given) the value was -9.46%.
As for `O=C(Nc1nc(-c2ccccn2)cs1)C1COc2ccccc2O1` (stereo not given), the growth inhibition is 96.9% (active).
On the same count and under the same terms, for `O=C(Nc1ccc(Cl)cc1)C1CC2CCCC(C1)C2=O` (stereo not given) the value was -3.51%; for `O=C(NCc1ccc2c(c1)OCO2)c1cnc2n(c1=O)CCS2`, 4.35%; for `CC(C)(Oc1ccc(-c2ccco2)cc1)C(=O)O`, 0.705%.
On to `Cc1cc(S(=O)(=O)N2CCN(Cc3ccccc3)CC2)c(C)s1`, for which the growth inhibition was 0.51%.
The same measure, in the same setting: for `c1ccc(CSc2nnc(-c3ccncc3)o2)cc1` the value was 9.8%; for `CC(=O)c1cccc(NC(=O)c2cnn3ccccc23)c1`, -17.2%.
Take `CCOCCCNC(=O)Cn1cc2c(n1)CCCC2`: the growth inhibition was 1.36%.
As to `Cc1nn(-c2ccccc2)c2sc(C(=O)n3cccn3)cc12`, the growth inhibition is -9.12%.
Turning to `COc1ccccc1N1C(=O)N(C(C)=O)C2C1Nc1ccccc1N2C` (stereo not given), the growth inhibition is -10%.
On the same count and under the same terms, for `COCCOC(=O)C1=C(C)NC2=C(C(=O)CC(C)(C)C2)C1c1ccc2c(c1)OCO2` (stereo not given) the value was -4.59%.
As to `CC(C)NS(=O)(=O)c1ccc(NC(=O)c2cccnc2)cc1`, the growth inhibition is -17.3%.
Regarding `CCCCCn1c(NCc2ccco2)nc2ccccc21`, the growth inhibition was 1.09%.
On the same count and under the same terms, for `O=C(Cn1cnc2c(cnn2-c2ccccc2)c1=O)NC1CCCC1` the value was -3.13%; for `Nc1cc(-c2cccc(F)c2)nn1S(=O)(=O)c1cccc2nsnc12`, -7.52%.
As to `COc1ccc(C/C(O)=C(\C#N)c2nc3ccccc3[nH]2)cc1OC`, the growth inhibition is 0.74%.
On to `O=C(NCCN1C(=O)C2C3C=CC(C3)C2C1=O)Nc1cccnc1` (stereo not given), for which the growth inhibition was -7.67%.
In the case of `CN(C)C(=O)c1nnc(Cc2ccc(Cl)cc2)o1`, the growth inhibition is 7.88%.
On to `C=CCOC(=O)C1CC=CCC1C(=O)Oc1ccc(F)cc1F` (stereo not given), for which the growth inhibition is -15.3%.
Turning to `Cc1nnc(SCC(=O)N2CCOCC2)n1C`, the growth inhibition was -18%.
Regarding `Cc1cc(NCc2ccc3c(c2)OCO3)n2nc(C)nc2n1`, the growth inhibition was -2%.
For the compound `Cc1ccc(-c2nn3c(C)nnc3s2)cc1NC(=O)c1ccco1`, the growth inhibition was 25.2%.
For the compound `CN1CCCN(Cc2ccccc2C(F)(F)F)CC1`, the growth inhibition is 1.52%.
With `CCOc1ccccc1N1CCN(C(=O)c2cc(C)oc2C)CC1`, the growth inhibition was -5.64%.
As for `CC(CCc1ccco1)NC(=O)Cn1nc(Cc2ccncc2)c2ccccc2c1=O` (stereo not given), the growth inhibition is 3.82%.
On the same count and under the same terms, next, `CNC(=O)c1ccsc1NC(=O)c1ccc(Cl)s1`: 14.4%; `O=C(O)c1ccc(CSc2nnc(-c3ccco3)o2)cc1`: 9.04%; `CCN1C(=O)CSc2ccc(C(=O)OC)cc21`: -12.7%.
On to `CCOc1ccc(Oc2nc(NCC(C)C)nc(OC)n2)nn1`, for which the growth inhibition is 5.96%.
